Data as given in ChEMBL document CHEMBL1159095, “Synthesis and optimization of thiadiazole derivatives as a novel class of substrate competitive c-Jun N-terminal kinase inhibitors” (Bioorg Med Chem, 2010).
Activity calls are given as the source filed them. The rule behind the calls is not given here.

Experiments:
[1] = target: T1, Mitogen-activated protein kinase 8 (Homo sapiens, UniProt P45983); assay: Inhibition of JNK1 up to 25 uM by TR-FRET assay
In short: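 LanthaScreen TR-FRET kinase assay. JNK1 at 35 ng/mL, ATF2 substrate at 400 nM and ATP at 0.2 μM in 50 mM HEPES pH 7.5, 10 mM MgCl2, 1 mM EGTA, 0.01% Brij-35, with compound. Reaction ran 1 hr at room temperature, then terbium-labelled antibody plus EDTA were added. After a further hour, the 520/495 nm emission ratio was read.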

[2] = target: T2, Mitogen-activated protein kinase 9 (Homo sapiens, UniProt P45984); assay: Displacement of biotin-labeled pep-JIP1from JNK2 at 50 uM by DELFIA assay
In short: (§1)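 Added Eu-labelled anti-GST antibody (300 ng/ml; 1.9 nM), compound in DMSO and GST-JNK2 at 10 nM final. Incubated 1 hr at 0 °C, washed 5 times, enhancement solution added, fluorescence read after 10 min (ex 340, em 615 nm). Controls were unlabelled peptide and no-compound blanks.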
Target sequence in this assay (P45984 whole entry, looked up): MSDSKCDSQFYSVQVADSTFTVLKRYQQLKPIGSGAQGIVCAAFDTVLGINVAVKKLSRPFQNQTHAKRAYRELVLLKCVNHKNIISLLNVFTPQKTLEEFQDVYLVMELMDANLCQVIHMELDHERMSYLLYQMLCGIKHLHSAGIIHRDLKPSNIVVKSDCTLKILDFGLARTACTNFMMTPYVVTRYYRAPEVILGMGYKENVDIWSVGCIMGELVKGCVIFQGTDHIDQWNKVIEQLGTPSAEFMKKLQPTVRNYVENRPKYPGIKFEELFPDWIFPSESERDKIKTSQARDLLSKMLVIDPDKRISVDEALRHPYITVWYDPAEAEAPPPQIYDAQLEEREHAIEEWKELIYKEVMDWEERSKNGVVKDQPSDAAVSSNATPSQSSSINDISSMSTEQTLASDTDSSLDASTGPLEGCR

[3] = target: T1, Mitogen-activated protein kinase 8; assay: Inhibition of JNK1 by TR-FRET assay
In short: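 LanthaScreen TR-FRET kinase assay. JNK1 at 35 ng/mL, ATF2 substrate at 400 nM and ATP at 0.2 μM in 50 mM HEPES pH 7.5, 10 mM MgCl2, 1 mM EGTA, 0.01% Brij-35, with compound. Reaction ran 1 hr at room temperature, then terbium-labelled antibody plus EDTA were added.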

[4] = target: T2, Mitogen-activated protein kinase 9; assay: Displacement of biotin-labeled pep-JIP1from JNK2 by DELFIA assay; in short: as §1
Target sequence in this assay (P45984 whole entry): as the sequence (P45984 whole entry, looked up) above

[5] = target: Mitogen-activated protein kinase 14 (Homo sapiens, UniProt Q16539); assay: Inhibition of p38alpha MAPK
[6] = target: RAC-alpha serine/threonine-protein kinase (Homo sapiens, UniProt P31749); assay: Inhibition of AKT
Furin = Furin (Homo sapiens, UniProt P09958); assay: Inhibition of FURIN
Lethal factor = target: T3, Lethal factor (Bacillus anthracis, UniProt P15917); assay: Inhibition of Bacillus anthracis anthrax lethal factor
T3 sequence (P15917 whole entry): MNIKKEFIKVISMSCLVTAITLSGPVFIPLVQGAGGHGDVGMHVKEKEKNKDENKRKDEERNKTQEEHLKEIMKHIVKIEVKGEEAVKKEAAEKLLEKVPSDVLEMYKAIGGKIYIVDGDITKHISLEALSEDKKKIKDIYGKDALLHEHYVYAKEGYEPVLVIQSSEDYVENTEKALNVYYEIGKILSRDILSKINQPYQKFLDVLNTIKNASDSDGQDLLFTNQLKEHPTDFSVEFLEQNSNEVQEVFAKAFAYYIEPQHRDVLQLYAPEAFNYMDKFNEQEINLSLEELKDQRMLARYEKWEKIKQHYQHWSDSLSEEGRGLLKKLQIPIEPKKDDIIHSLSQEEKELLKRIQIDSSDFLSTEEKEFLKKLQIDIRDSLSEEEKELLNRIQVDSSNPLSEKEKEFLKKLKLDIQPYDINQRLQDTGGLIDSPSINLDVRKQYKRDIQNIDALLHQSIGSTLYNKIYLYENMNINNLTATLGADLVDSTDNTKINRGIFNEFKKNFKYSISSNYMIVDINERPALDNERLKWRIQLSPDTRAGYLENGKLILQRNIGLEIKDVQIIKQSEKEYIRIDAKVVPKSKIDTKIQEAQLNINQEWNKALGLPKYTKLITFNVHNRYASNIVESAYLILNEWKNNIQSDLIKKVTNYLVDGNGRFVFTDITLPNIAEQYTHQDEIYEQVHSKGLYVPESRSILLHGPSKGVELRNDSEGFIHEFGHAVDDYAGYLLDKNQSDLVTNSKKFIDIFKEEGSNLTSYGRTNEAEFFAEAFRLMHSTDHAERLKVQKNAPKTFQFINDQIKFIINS

[7] = Metabolic stability in rat plasma assessed as compound remaining after 60 mins by LC/MS-MS; format: ADME, cell-free; details: read-out: Stability
In short: (§2)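 Compound at 1 μM (2.5% final DMSO) incubated in fresh rat plasma at 37 °C. Reactions stopped at 0, 30 and 60 min with two volumes of methanol containing internal standard, then precipitated, centrifuged and analysed by LC-MS. Percent parent remaining relative to 0 min calculated from peak-area ratios to internal standard. Run in duplicate with a plasma-labile positive control.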

[8] = Permeability assessed as drug flux at pH 7.4 by PAMPA assay; format: ADME
In short: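 PAMPA: filter impregnated with 1-20% phospholipid in organic solvent over an acceptor plate of aqueous buffer at pH 7.4. Donor added from a 20 μM stock (DMSO <2%). An equilibrium plate was prepared in parallel, and percent flux was calculated from acceptor versus equilibrium concentrations. Reference compounds included.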

[9] = Metabolic stability in rat plasma assessed as compound remaining after 30 mins by LC/MS-MS; format: ADME, cell-free; details: read-out: Stability; in short: as §2
[10] = target: Mitogen-activated protein kinase 9 (Homo sapiens, UniProt P45984, C163S); assay: Inhibition of JNK2 C163S mutant by isothermal calorimetry
In short: (§3)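 Isothermal titration calorimetry at 25 °C. C163S or wild-type JNK2 at 50 μM in 20 mM sodium phosphate pH 7.4 with 5% DMSO and 0.01% Triton X-100. Titrant at 750 μM in the same buffer.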

[11] = target: T2, Mitogen-activated protein kinase 9; assay: Inhibition of wild-type JNK2 by isothermal calorimetry; in short: as §3
Target sequence in this assay (P45984 whole entry): as the sequence (P45984 whole entry, looked up) above

[12] = Inhibition of JNK-mediated TNF-alpha-stimulated c-Jun phosphorylation by cell-based TR-FRET assay
In short: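 HeLa cells stably expressing GFP-c-Jun(1-79) plated at 10000/well in Opti-MEM with 1% charcoal/dextran-treated FBS, no phenol red, and left overnight. Pretreated 60 min with compound, then stimulated 30 min with TNF-alpha at 2 ng/ml. Lysed in buffer containing 2 nM terbium anti-phospho-c-Jun (Ser73) antibody and equilibrated 1 h at room temperature. TR-FRET ratio Em520/Em490 read with excitation at 340 nm.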

Sequence of Furin (P09958 whole entry): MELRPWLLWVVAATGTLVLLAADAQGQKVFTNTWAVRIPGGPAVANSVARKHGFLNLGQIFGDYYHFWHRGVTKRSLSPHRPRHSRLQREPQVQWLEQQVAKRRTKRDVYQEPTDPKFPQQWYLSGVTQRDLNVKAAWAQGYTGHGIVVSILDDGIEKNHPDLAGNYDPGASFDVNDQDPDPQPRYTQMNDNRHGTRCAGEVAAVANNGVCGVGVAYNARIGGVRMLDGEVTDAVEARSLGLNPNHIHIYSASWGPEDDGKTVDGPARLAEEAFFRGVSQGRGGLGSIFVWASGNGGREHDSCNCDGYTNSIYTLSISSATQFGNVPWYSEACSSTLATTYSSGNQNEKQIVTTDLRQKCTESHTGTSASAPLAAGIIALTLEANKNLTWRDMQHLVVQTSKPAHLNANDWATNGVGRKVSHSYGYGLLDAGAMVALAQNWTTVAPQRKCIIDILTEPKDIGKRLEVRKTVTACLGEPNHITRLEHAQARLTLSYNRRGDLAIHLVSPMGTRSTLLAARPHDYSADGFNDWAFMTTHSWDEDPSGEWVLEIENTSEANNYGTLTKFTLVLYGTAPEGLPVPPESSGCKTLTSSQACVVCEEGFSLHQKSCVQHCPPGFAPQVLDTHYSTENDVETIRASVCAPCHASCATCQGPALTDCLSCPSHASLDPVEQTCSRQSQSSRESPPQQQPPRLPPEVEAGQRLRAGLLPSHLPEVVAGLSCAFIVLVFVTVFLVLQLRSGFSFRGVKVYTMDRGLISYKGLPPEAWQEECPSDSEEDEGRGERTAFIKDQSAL
Sequence of RAC-alpha serine/threonine-protein kinase (P31749 whole entry): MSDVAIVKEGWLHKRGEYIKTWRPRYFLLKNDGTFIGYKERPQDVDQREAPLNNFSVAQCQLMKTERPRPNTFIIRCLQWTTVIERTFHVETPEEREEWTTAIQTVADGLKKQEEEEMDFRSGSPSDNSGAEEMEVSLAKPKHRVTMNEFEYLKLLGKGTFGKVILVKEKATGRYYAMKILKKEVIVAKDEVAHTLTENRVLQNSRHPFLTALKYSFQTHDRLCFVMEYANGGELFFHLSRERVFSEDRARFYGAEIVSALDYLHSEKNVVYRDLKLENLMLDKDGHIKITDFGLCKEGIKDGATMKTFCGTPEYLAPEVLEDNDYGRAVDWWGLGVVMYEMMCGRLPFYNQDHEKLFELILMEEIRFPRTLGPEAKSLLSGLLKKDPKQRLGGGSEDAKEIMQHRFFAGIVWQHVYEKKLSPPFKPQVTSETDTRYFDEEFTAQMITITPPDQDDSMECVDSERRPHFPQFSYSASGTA
T1 sequence (P45983 whole entry): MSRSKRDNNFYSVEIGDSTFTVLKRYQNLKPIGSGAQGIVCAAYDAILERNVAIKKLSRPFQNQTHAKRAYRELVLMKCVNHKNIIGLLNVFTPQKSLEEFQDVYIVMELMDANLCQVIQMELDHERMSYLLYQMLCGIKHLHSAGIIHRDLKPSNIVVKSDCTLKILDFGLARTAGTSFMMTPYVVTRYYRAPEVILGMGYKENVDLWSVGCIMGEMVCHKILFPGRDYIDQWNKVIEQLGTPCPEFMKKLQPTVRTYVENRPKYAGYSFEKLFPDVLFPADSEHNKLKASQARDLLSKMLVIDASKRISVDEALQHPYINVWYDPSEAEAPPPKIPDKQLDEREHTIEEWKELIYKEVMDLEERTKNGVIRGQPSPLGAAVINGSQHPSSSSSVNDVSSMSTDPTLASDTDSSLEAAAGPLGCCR
Sequence of Mitogen-activated protein kinase 9 (Homo sapiens, UniProt P45984, C163S) (P45984 whole entry C163S): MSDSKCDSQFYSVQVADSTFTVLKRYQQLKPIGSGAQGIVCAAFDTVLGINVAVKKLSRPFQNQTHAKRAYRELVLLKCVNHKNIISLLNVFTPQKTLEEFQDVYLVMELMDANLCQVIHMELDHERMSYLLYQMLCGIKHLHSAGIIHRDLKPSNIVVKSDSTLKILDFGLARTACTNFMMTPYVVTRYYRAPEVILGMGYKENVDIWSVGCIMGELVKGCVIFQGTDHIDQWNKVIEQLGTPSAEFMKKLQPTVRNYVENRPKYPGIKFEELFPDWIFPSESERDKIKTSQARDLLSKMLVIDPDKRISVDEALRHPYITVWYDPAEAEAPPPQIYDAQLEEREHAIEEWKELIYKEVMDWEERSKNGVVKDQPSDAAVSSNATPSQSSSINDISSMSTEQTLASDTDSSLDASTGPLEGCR
Sequence of Mitogen-activated protein kinase 14 (Q16539 whole entry): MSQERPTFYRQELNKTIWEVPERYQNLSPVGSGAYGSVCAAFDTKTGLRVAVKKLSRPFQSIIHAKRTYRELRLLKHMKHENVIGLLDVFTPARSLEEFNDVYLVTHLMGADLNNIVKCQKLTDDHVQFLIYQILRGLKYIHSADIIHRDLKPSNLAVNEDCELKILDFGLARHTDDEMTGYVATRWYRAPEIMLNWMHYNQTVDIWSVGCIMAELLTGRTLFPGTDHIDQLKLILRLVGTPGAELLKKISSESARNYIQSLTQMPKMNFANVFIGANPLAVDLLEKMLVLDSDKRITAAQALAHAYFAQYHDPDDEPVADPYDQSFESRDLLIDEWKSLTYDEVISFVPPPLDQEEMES

SMILES	inhibition [1]	inhibition [2] [%]	IC50 [3] [µM]	IC50 [4] [µM]	IC50 [5] [µM]	IC50 [6] [µM]	IC50 (Furin) [µM]	IC50 (Lethal factor) [µM]	remaining at 1 h [7] [%]	permeability [8] [%]	remaining at 0.5 h [9] [%]	Kd [10] [µM]	Kd [11] [µM]	IC50 [12] [µM]
CCCCNc1nnc(Sc2ncc([N+](=O)[O-])s2)s1	inactive	20	–	–	–	–	–	–	–	–	–	–	–	–
O=[N+]([O-])c1cnc(Sc2nnc(NCc3ccccc3)s2)s1	inactive	20	–	–	–	–	–	–	–	–	–	–	–	–
COc1ccc(CCNc2nnc(Sc3ncc([N+](=O)[O-])s3)s2)cc1OC	–	–	5.7	0.1	> 100	> 100	> 50	> 100	68	76.3	6.05	1.9	–	–
O=[N+]([O-])c1cnc(Sc2nnc(O)n2-c2ccc3c(c2)OCCO3)s1	–	–	–	0.5	–	–	–	–	0	5.5	–	51.1	8.1	–
O=[N+]([O-])c1cnc(Sc2nnc(NCC3CCCO3)s2)s1 (stereo not given)	–	–	10	0.47	–	–	–	–	–	–	–	–	–	–
CCNc1nnc(Sc2ncc([N+](=O)[O-])s2)s1	–	–	100	10	–	–	–	–	–	–	–	–	–	–
CCCNc1nnc(Sc2ncc([N+](=O)[O-])s2)s1	–	–	6.7	0.29	> 100	> 100	> 50	> 100	42	30	48.1	7.2	9.4	–
CCC(C)Nc1nnc(Sc2ncc([N+](=O)[O-])s2)s1 (stereo not given)	–	–	3	0.14	> 100	> 100	> 50	> 100	–	7.9	90	–	–	20
CC(C)(C)Nc1nnc(Sc2ncc([N+](=O)[O-])s2)s1	inactive	20	–	–	–	–	–	–	–	–	–	–	–	–
COc1ccc(CNc2nnc(Sc3ncc([N+](=O)[O-])s3)s2)cc1	–	–	9.1	0.1	–	–	–	–	–	–	–	–	–	21
COCCNc1nnc(Sc2ncc([N+](=O)[O-])s2)s1	–	–	4.8	0.16	> 100	> 100	> 50	> 100	35	49.8	79.7	4.2	2.8	8
